From ChEMBL document CHEMBL5661979, “Pharmacological inhibition of BMK1 suppresses tumor growth through promyelocytic leukemia protein” (Cancer Cell, 2010) come the findings set out here.

Assay [1] deals with Lewis lung carcinoma. In words: Antitumor activity against PML knock down mouse LL2 cells transfected with ad-PML allografted in C57Bl/6 mouse assessed as reduction tumor growth at 50 mg/kg, ip administered on day 8 post implantation measured after 20 days. Conditions: time 12.0 day.
Assay [2] deals with Ribosomal protein S6 kinase alpha-5 (Homo sapiens, UniProt O75582). Nature of the assay: Inhibition of MSK1 domain 1 in human HeLa cells lysate at 50 uM pre incubated for 15 mins followed by ADP acyl phosphate probe addition and measured after 10 mins by LC-MS/MS analysis relative to control. The class given is subcellular. Conditions: time 25.0 min.
Assay [3] has as its system A549. Nature of the assay: Antitumor activity against human A549 cells xenografted in NOD/SCID mouse assessed as increase in p21 protein expression level at 50 mg/kg, ip administered twice a day for 2 days by Western blot analysis. The class given is functional, organism-based. As to conditions: time 2.0 day. Summed up:
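A549 cells (1×10^6, in DMEM) were injected s.c. into the right flank of 6-week-old Nod/Scid mice. On day 21, mice received 50 mg/kg twice daily or carrier; 2 per group. After 2 days, tumors were homogenized in E1A buffer. Western blot read BMK1 activation (mobility shift) and p21, quantified by densitometry normalized to GAPDH.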

Assay [4] has as its target EKC/KEOPS complex subunit TP53RK (Homo sapiens, UniProt Q96S44). Nature of the assay: Inhibition of PRPK in human HeLa cells lysate pre incubated for 15 mins followed by ADP acyl phosphate probe addition and measured after 10 mins by LC-MS/MS analysis. Type of assay: subcellular.
The target in assay [5] is Ribosomal protein S6 kinase beta-2 (Homo sapiens, UniProt Q9UBS0). Nature of the assay: Inhibition of P70S6KB in human HeLa cells lysate at 50 uM pre incubated for 15 mins followed by ATP acyl phosphate probe addition and measured after 10 mins by LC-MS/MS analysis relative to control. As to conditions: time 25.0 min. Type of assay: subcellular.
Assay [6] deals with Epidermal growth factor receptor (Homo sapiens, UniProt P00533). Nature of the assay: Inhibition of EGFR in human HeLa cells lysate pre incubated for 15 mins followed by ATP acyl phosphate probe addition and measured after 10 mins by LC-MS/MS analysis. The class given is subcellular.
Assay [7] is described as follows: Inhibition of PCTAIRE2/3 in human HeLa cells lysate at 2 uM pre incubated for 15 mins followed by ADP acyl phosphate probe addition and measured after 10 mins by LC-MS/MS analysis relative to control. As to conditions: 25 min, condition cancer.
Assay [8] concerns the target Serine/threonine-protein kinase ATR (Homo sapiens, UniProt Q13535). Nature of the assay: Inhibition of ATR in human HeLa cells lysate at 10 uM pre incubated for 15 mins followed by ATP acyl phosphate probe addition and measured after 10 mins by LC-MS/MS analysis relative to control. The class given is subcellular. As to conditions: time 25.0 min. In short, it runs like this:
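KiNativ-type profiling in HeLa lysate (5 mg/mL total protein). Lysate preincubated 15 min with inhibitor at 50, 10, 2, 0.8 or 0 μM, then ATP or ADP acylphosphate probe added (5 μM final) for 10 min. Reaction stopped with urea and analysed by targeted MS, using up to four fragment ions per kinase peptide-probe conjugate. % inhibition calculated against untreated lysate. Duplicate reactions.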

For assay [9], the target named is Serine/threonine-protein kinase Nek9 (Homo sapiens, UniProt Q8TD19). Nature of the assay: Inhibition of NEK9 in human HeLa cells lysate pre incubated for 15 mins followed by ADP acyl phosphate probe addition and measured after 10 mins by LC-MS/MS analysis. Type of assay: subcellular.
The target of assay [10] is Macrophage-stimulating protein receptor (Homo sapiens, UniProt Q04912). In words: Inhibition of RON in human HeLa cells lysate at 10 uM pre incubated for 15 mins followed by ADP acyl phosphate probe addition and measured after 10 mins by LC-MS/MS analysis relative to control. The class given is subcellular. Conditions: time 25.0 min.
Assay [11] addresses 5'-AMP-activated protein kinase catalytic subunit alpha-1 (Homo sapiens, UniProt Q13131). In words: Inhibition of AMPKalpha1 in human HeLa cells lysate at 50 uM pre incubated for 15 mins followed by ADP acyl phosphate probe addition and measured after 10 mins by LC-MS/MS analysis relative to control. The class given is subcellular. Conditions: time 25.0 min. In short, it runs like this:
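HeLa cell lysates (5 mg/mL total protein) were preincubated with inhibitor at 0, 0.8, 2, 10 or 50 μM for 15 min. ATP or ADP acylphosphate probe was then added (5 μM final) for 10 min, and reactions were stopped with urea. Up to four fragment ions per kinase probe-peptide were quantified by targeted MS. % inhibition was taken relative to untreated lysate. Run in duplicate.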

The target in assay [12] is Cyclin-dependent kinase 15 (Homo sapiens, UniProt Q96Q40). In words: Inhibition of PFTAIRE2 in human HeLa cells lysate pre incubated for 15 mins followed by ADP acyl phosphate probe addition and measured after 10 mins by LC-MS/MS analysis. Type of assay: subcellular.
Assay [13] deals with Cyclin-dependent kinase 9 (Homo sapiens, UniProt P50750). Nature of the assay: Inhibition of CDK9 in human HeLa cells lysate at 2 uM pre incubated for 15 mins followed by ATP acyl phosphate probe addition and measured after 10 mins by LC-MS/MS analysis relative to control. The class given is subcellular. As to conditions: time 25.0 min. Summed up:
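KiNativ profiling in HeLa lysate (5 mg/mL total protein). Lysate incubated 15 min with inhibitor at 50, 10, 2, 0.8 or 0 μM. ATP or ADP acylphosphate probe then added (5 μM final) and reacted 10 min. Reaction stopped with urea and analysed by targeted MS, using up to four fragment ions per kinase peptide-probe conjugate. % inhibition taken against untreated lysate. Run in duplicate.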

For assay [14], the target named is T1, Serine/threonine-protein kinase ULK3 (Homo sapiens) (UniProt Q6PHR2).
T1 sequence (whole entry): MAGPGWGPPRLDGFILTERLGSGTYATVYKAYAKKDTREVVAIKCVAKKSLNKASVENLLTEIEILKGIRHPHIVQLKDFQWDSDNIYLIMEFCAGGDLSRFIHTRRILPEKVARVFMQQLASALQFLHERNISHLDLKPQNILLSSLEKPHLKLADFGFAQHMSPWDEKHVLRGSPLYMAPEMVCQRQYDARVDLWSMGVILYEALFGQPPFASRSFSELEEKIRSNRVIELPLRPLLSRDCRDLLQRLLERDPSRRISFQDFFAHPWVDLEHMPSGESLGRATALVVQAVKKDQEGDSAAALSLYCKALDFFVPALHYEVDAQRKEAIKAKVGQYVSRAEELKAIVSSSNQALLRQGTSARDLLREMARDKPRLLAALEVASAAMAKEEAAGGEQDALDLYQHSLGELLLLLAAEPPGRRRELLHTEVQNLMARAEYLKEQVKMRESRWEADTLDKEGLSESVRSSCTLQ
In words: Inhibition of ULK3 in human HeLa cells lysate at 10 uM pre incubated for 15 mins followed by ADP acyl phosphate probe addition and measured after 10 mins by LC-MS/MS analysis relative to control. Type of assay: subcellular. As to conditions: time 25.0 min.

Assay [15] addresses Serine/threonine-protein kinase Chk2 (Homo sapiens, UniProt O96017). Nature of the assay: Inhibition of CHK2 in human HeLa cells lysate at 50 uM pre incubated for 15 mins followed by ADP acyl phosphate probe addition and measured after 10 mins by LC-MS/MS analysis relative to control. The class given is subcellular. Conditions: time 25.0 min.
Assay [16] addresses Protein kinase C zeta type (Homo sapiens, UniProt Q05513). Nature of the assay: Inhibition of PKCzeta in human HeLa cells lysate pre incubated for 15 mins followed by ADP acyl phosphate probe addition and measured after 10 mins by LC-MS/MS analysis. Type of assay: subcellular.
In assay [17] the target is Phosphatidylinositol 3-kinase catalytic subunit type 3 (Homo sapiens, UniProt Q8NEB9). In words: Inhibition of PIK3C3 in human HeLa cells lysate pre incubated for 15 mins followed by ATP acyl phosphate probe addition and measured after 10 mins by LC-MS/MS analysis. Type of assay: subcellular.

SMILES strings stand for the structures. Calls of active or inactive are those of the source. The calls are words filed in the database; no cut-off is given here.

Sequence of Protein kinase C zeta type (Q05513 whole entry): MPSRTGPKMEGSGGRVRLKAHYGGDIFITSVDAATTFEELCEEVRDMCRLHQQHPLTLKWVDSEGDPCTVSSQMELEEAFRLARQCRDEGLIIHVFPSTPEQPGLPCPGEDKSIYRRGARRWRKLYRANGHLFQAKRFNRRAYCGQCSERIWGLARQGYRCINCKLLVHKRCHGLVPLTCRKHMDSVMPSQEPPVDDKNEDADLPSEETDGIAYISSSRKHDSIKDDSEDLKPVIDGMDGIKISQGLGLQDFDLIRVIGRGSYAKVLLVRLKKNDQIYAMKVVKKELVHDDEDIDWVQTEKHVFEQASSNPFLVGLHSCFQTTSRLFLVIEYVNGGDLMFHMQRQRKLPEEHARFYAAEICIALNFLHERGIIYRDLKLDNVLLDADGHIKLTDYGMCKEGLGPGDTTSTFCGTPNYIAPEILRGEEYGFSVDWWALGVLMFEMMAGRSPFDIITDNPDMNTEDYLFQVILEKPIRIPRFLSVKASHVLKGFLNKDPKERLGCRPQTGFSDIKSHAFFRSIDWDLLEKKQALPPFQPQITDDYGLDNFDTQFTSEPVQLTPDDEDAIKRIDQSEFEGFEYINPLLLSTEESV
Sequence of Ribosomal protein S6 kinase beta-2 (Q9UBS0 whole entry): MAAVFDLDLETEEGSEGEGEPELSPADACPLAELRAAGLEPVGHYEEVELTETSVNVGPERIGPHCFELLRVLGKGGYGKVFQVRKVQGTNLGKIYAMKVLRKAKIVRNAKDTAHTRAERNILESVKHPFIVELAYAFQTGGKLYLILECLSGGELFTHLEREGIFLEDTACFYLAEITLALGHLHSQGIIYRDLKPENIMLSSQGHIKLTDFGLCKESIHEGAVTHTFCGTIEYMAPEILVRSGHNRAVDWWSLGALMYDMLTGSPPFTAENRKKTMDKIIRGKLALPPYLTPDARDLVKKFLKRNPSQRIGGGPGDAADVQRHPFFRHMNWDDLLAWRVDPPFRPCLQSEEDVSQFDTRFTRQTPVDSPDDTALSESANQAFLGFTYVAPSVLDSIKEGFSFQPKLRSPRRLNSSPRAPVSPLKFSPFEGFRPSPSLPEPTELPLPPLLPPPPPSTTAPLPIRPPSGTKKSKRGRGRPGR
Sequence of Phosphatidylinositol 3-kinase catalytic subunit type 3 (Q8NEB9 whole entry): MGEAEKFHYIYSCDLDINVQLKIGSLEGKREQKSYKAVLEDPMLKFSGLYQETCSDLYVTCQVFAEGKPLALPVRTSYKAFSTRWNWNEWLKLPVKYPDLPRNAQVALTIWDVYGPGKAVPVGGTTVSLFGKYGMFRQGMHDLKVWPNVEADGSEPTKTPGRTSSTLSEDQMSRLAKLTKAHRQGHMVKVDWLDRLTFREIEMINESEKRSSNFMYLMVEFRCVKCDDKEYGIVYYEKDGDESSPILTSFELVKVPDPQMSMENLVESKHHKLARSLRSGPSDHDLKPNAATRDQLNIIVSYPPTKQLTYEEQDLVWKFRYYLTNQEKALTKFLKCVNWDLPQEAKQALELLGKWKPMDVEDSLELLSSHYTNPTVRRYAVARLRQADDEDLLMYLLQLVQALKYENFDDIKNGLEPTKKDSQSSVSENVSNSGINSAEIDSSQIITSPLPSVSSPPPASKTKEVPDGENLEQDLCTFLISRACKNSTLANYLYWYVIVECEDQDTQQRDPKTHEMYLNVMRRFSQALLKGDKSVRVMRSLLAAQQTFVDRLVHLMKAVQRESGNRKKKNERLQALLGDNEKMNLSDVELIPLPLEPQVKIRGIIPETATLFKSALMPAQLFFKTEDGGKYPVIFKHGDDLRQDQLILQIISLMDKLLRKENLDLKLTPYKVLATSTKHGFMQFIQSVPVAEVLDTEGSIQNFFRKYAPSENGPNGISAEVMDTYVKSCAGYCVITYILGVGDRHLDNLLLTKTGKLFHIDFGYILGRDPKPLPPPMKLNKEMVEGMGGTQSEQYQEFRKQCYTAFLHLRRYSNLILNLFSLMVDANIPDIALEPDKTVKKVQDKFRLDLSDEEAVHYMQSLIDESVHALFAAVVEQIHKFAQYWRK
Sequence of Cyclin-dependent kinase 9 (P50750 whole entry, the tested form may be a part): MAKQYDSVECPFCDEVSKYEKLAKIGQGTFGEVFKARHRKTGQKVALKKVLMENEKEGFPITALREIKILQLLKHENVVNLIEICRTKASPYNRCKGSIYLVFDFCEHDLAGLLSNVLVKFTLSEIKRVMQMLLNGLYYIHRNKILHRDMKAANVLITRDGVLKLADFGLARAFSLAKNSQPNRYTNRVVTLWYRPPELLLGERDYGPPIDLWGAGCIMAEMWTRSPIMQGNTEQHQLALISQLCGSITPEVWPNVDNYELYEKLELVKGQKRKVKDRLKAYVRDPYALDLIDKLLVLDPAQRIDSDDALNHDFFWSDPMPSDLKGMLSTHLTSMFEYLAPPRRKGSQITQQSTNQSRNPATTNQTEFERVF
Sequence of Macrophage-stimulating protein receptor (Q04912 25-304 limits assumed): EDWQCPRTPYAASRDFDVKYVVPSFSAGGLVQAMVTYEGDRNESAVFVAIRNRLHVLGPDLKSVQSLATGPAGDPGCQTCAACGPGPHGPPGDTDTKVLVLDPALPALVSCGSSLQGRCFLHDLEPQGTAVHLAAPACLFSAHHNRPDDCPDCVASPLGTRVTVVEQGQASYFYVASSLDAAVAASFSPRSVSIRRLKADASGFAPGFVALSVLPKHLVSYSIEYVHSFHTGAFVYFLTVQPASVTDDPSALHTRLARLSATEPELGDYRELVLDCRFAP
Sequence of Macrophage-stimulating protein receptor (Q04912 310-1400 limits assumed): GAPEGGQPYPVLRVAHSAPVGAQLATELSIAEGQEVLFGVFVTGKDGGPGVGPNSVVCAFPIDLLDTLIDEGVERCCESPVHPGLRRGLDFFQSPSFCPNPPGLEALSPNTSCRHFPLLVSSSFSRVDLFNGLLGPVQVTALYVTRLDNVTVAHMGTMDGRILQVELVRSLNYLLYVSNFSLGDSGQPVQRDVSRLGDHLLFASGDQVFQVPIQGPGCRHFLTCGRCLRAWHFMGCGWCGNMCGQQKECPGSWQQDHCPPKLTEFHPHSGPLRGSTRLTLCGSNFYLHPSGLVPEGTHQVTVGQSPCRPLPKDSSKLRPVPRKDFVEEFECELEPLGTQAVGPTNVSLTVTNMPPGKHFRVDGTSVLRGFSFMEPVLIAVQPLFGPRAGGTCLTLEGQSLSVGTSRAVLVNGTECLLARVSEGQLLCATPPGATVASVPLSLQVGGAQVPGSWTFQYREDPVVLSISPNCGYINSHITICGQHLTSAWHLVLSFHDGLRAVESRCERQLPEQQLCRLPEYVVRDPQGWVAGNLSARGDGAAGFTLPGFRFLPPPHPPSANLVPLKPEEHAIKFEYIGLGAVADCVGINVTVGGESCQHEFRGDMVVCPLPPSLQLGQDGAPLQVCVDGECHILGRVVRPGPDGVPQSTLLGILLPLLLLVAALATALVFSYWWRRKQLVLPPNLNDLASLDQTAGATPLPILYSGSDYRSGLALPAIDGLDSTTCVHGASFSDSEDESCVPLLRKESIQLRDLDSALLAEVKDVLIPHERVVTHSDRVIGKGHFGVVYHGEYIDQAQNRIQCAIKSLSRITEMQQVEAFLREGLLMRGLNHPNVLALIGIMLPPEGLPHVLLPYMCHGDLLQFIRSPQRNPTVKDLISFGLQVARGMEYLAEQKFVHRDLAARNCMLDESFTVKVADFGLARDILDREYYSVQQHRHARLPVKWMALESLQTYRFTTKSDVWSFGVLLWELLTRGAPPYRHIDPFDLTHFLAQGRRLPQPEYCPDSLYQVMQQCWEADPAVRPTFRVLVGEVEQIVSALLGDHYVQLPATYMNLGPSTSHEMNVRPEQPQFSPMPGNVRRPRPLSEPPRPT
Sequence of 5'-AMP-activated protein kinase catalytic subunit alpha-1 (Q13131 whole entry, looked up, the tested form may be a part): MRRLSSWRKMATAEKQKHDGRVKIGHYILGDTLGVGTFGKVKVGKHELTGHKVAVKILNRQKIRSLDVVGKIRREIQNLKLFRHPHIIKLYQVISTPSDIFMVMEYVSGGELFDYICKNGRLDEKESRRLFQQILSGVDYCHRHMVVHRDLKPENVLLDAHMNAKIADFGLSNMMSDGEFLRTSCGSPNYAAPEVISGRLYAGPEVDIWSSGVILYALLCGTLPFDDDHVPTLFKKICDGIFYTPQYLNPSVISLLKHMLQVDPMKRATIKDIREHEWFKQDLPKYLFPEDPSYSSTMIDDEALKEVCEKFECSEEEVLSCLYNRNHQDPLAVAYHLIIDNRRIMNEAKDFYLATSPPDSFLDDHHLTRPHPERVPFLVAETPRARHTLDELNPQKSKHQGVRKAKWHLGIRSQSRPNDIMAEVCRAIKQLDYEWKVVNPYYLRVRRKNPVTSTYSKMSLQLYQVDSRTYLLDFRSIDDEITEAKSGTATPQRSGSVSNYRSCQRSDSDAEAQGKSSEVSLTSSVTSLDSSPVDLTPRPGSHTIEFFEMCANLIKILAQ
Sequence of Serine/threonine-protein kinase Chk2 (O96017 whole entry): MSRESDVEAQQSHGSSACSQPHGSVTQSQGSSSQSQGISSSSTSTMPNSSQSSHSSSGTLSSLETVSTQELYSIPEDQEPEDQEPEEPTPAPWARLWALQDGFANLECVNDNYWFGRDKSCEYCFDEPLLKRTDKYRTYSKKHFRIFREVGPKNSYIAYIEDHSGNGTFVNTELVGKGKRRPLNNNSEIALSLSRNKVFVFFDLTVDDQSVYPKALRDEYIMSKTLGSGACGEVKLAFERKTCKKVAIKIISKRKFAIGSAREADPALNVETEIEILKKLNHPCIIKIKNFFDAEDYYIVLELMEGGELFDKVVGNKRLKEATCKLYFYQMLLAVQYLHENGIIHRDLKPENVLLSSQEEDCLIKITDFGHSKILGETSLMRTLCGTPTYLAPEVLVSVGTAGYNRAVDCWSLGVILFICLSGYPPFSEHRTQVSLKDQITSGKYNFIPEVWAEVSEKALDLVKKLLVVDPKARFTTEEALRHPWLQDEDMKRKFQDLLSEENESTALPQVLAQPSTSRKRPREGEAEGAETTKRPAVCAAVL

With `CCOc1cc(N2CCC(O)CC2)ccc1Nc1ncc2c(n1)N(C)c1ccccc1C(=O)N2C`, the result in [1] and in assay [3] was Active. In addition, the inhibition in [2] amounted to 6.4%; in assay [5] it was 3%; in assay [8], 6.7%; in [10], 24.9%; in assay [11], 10.2%; in assay [13] it was 11.6%. Besides, the figures for the inhibition in [14] and in assay [15] were 1.2% and -2.7%, respectively. The IC50 in assay [4], in [6], in assay [9], in [12], in [16] and in [17] was over 50 µM throughout. Moreover, the inhibition at 2 µM in [7] stood at 10.1%.
